Assay outcomes: PubChem BioAssay, several laboratories
Most compounds without a hit are left out; they make up all but 2.4% or so of the library.
MC4R ag barr – activates human MC4R beta-arrestin recruitment. AID 540308. P32245. U2OS MC4R beta-arrestin complementation, luminescence; percent of melanotan II response, DMSO zero. activation, % at 8.9 µM. 0.98% of 360,000 active;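 active = activation above a per-plate cutoff, the mean activation of sample wells on that plate plus 3 SD, cut at about 8% in these data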
Target sequence (P32245 whole entry, looked up): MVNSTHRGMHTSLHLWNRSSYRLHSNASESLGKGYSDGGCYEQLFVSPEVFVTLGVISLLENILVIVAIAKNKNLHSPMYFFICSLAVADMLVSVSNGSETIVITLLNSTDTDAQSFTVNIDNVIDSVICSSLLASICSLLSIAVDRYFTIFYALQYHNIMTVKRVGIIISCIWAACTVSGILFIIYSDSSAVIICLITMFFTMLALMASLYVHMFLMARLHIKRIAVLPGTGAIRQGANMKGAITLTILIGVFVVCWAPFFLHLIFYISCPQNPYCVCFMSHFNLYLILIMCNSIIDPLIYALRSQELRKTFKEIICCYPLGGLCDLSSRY
TAG inh – triacylglycerol accumulation inhibition | H9c2 cells, Nile Red lipid (TAG) fluorescence; cells loaded with 200 µM oleic acid | inhibition, % at 12.5 µM | 0.66% of 230,000 active;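 active = pattern-corrected inhibition of lipid staining of at least 50% with the nuclear-stain viability signal not falling by more than 50%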
MC4R antagonist – antagonists of human melanocortin 4 receptor (MC4R) | MC4R-expressing cells, MTII-stimulated cAMP, LANCE TR-FRET | inhibition, % at 6.5 µM | 0.48% of 360,000 active;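 active = inhibition above its plate's cutoff, the mean of tested wells on that plate plus 3 SD, cut at about 29% in these data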
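material = U2OS cells stably expressing human melanocortin 4 receptor (MC4R) | also added = Melanotan II challenge | dosing = single nominal compound dose of 6.5 µM | detection = TR-FRET with Eu-cAMP and labeled anti-cAMP, 671 nm | replication = singlicate | timing = compound 30 min, challenge 1 h, detection 1 h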
aDG glyco up – increases alpha dystroglycan glycosylation; Pro5-aDG cells, alpha-DG glycosylation AlphaScreen (IIH6); 0% Pro5, 100% B10-LARGE cell signal; activation, % at 10 µM; 0.22% of 360,000 active; AID 624168;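 active = activation of at least 8% versus controls, or a plate z-score of at least 8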;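 also: Pro5 are CHO cells carrying HIG-tagged alpha-DG that lacks glycosylation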
TbMetRS inhib – Trypanosoma brucei MetRS inhibition; inhibition, % at 11.9 µM; purified T. brucei MetRS, ATP depletion, Kinase-Glo luminescence; AID 624268; 0.4% of 360,000 active;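 active = inhibition above a per-plate cutoff of the control wells' mean inhibition plus 3 SD, cut at about 5.5% in these data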
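Dosing: 11.9 µM compound single dose, 0.9% DMSO; Assay system: purified T. brucei MetRS enzyme; Measured by: Kinase-Glo luciferase luminescence reporting remaining unconsumed ATP; Schedule: 15 min plus 2 h at 25 °C.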
NTR1 ag – NTR1 (human) agonism; 0.17% of 330,000 active; NTR1-U2OS beta-arrestin-GFP spot imaging, agonist mode; activation, % at 20 µM; P30989;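 active = activation at or above 40% of the spot to cytoplasm intensity ratio, with at least 20 cells analyzed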
MC4R barr conf – human MC4R beta-arrestin agonism confirmation. 31% of 2,400 active. U2OS MC4R beta-arrestin recruitment, luminescence; scaled DMSO 0%, Melanotan II 100%. shares compounds with MC4R ag barr. activation, % at 8.9 µM;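 active = mean activation across replicates above the hit cutoff set in the earlier primary screen, cut at about 8% in these data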
MOR DOR agonist – counter-screen for MC4R agonists: agonists of mu-delta opioid heterodimer; shares compounds with MC4R ag barr; U2OS PathHunter beta-arrestin, beta-gal luminescence; percent of deltorphin B response, DMSO zero; activation, % at 9.2 µM; AID 602194; 5.8% of 2,400 active;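 active = mean activation across replicates exceeds the hit threshold derived in the earlier primary screen, cut at about 18% in these data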
A number is an active result.

Results for CCn1cc(Cl)c(C(=O)N2N=C(c3ccc4ccccc4c3)CC2c2ccccc2O)n1 (configuration not stated) ?
MC4R ag barr: 20; TAG inh: inactive; MC4R antagonist: inactive; aDG glyco up: inactive; TbMetRS inhib: inactive; NTR1 ag: inactive; MC4R barr conf: inactive; MOR DOR agonist: inactive

Results for COc1cc2c(-c3ccccc3)c(C)oc2cc1/C=N/NC(N)=S ?
MC4R ag barr: 16; TAG inh: inactive; MC4R antagonist: inactive; aDG glyco up: inactive; TbMetRS inhib: inactive; NTR1 ag: inactive; MC4R barr conf: 8.7; MOR DOR agonist: inactive

What do the screens show for `Cc1ccccc1CN1C(=O)c2ccccc2Sc2ccc(C(=O)NCCN3CCOCC3)cc21`?
MC4R ag barr: inactive; MC4R antagonist: inactive; aDG glyco up: inactive; TbMetRS inhib: inactive; NTR1 ag: inactive

How did CCOC(=O)[C@]12CCC=C1N(Cc1ccco1)C(=O)[C@H](CC(=O)N1CCN(C(=O)c3ccco3)CC1)C2 do in these assays?
aDG glyco up: inactive; TbMetRS inhib: inactive

What do the screens show for `CCOc1ccc(CC(=O)N/N=C/c2cccnc2)cc1OCC`?
MC4R ag barr: inactive; TAG inh: inactive; MC4R antagonist: inactive; aDG glyco up: inactive; TbMetRS inhib: inactive; NTR1 ag: inactive

What do the screens show for `CCCCC[C@@H](C)N1C[C@H](COCc2ccccc2)Oc2cc(N3CCC[C@H]3CO)ccc2S1(=O)=O`?
aDG glyco up: inactive; TbMetRS inhib: inactive

How did O=C(COc1cc(Cl)ccc1Cl)Nc1ccc2[nH]c(=O)[nH]c2c1 do in these assays?
MC4R ag barr: 12; TAG inh: inactive; MC4R antagonist: inactive; aDG glyco up: inactive; TbMetRS inhib: inactive; NTR1 ag: inactive; MC4R barr conf: inactive; MOR DOR agonist: inactive

How did Clc1ccc(CSc2cnnc3ccccc23)cc1Cl do in these assays?
MC4R ag barr: 13; TAG inh: inactive; MC4R antagonist: inactive; aDG glyco up: inactive; TbMetRS inhib: inactive; MC4R barr conf: inactive; MOR DOR agonist: inactive

How did Cc1ccc2nc(-c3cccc(NC(=O)c4ccc5c(c4)OCCO5)c3)oc2c1 do in these assays?
MC4R ag barr: 23; MC4R antagonist: inactive; aDG glyco up: inactive; TbMetRS inhib: inactive; NTR1 ag: inactive; MC4R barr conf: inactive; MOR DOR agonist: inactive

What do the screens show for `CC(C)(C)c1ccccc1NC(=O)Nc1nc(C(N)Cc2ccc(F)cc2)cs1` (configuration not stated)?
MC4R ag barr: 11; TAG inh: inactive; MC4R antagonist: inactive; aDG glyco up: inactive; TbMetRS inhib: inactive; MC4R barr conf: inactive; MOR DOR agonist: inactive

What do the screens show for `Clc1cccc(Cl)c1CON/C=N/c1ncnc2sccc12`?
MC4R ag barr: 12; TAG inh: inactive; MC4R antagonist: inactive; aDG glyco up: inactive; TbMetRS inhib: inactive; NTR1 ag: inactive; MC4R barr conf: inactive; MOR DOR agonist: inactive

How did C=CCc1ccc(O)c(-c2cc(CC=C)ccc2O)c1 do in these assays?
MC4R ag barr: 9.7; MC4R antagonist: inactive; aDG glyco up: inactive; TbMetRS inhib: inactive; NTR1 ag: inactive; MC4R barr conf: inactive; MOR DOR agonist: inactive

What do the screens show for `CCOc1cc(/C=N/NC(=O)CSc2nnc(C)s2)ccc1OCc1ccccc1Cl`?
MC4R ag barr: 11; TAG inh: inactive; MC4R antagonist: inactive; aDG glyco up: inactive; TbMetRS inhib: inactive; NTR1 ag: inactive; MC4R barr conf: inactive; MOR DOR agonist: inactive

Results for COc1ccc(C(=O)C[C@@H]2OC3CCCCC3N2S(=O)(=O)c2ccc(C)cc2)cc1OC (some centres not stated) ?
aDG glyco up: inactive; TbMetRS inhib: inactive

Results for O=C(Cn1nnc(-c2ccc(F)cc2)n1)NC(=O)NC1CCCCC1 ?
MC4R ag barr: 9.7; TAG inh: inactive; MC4R antagonist: inactive; aDG glyco up: inactive; TbMetRS inhib: inactive; MC4R barr conf: inactive; MOR DOR agonist: inactive

How did COc1ccc(C(=O)N(CC(=O)Nc2sc(C)c(C)c2C(N)=O)C2CCCC2)cc1 do in these assays?
MC4R ag barr: inactive; MC4R antagonist: inactive; aDG glyco up: inactive; TbMetRS inhib: inactive; NTR1 ag: inactive

Results for COc1ccc(NC(=O)CSc2ccc(-c3cccs3)nn2)c(OC)c1 ?
MC4R ag barr: 14; TAG inh: inactive; MC4R antagonist: inactive; aDG glyco up: inactive; TbMetRS inhib: inactive; NTR1 ag: inactive; MC4R barr conf: inactive; MOR DOR agonist: inactive

What do the screens show for `COc1ccc2sc(N(CCCN(C)C)C(=O)c3nc4ccccc4s3)nc2c1`?
MC4R ag barr: 12; TAG inh: inactive; MC4R antagonist: inactive; aDG glyco up: inactive; TbMetRS inhib: inactive; NTR1 ag: inactive; MC4R barr conf: 8.3; MOR DOR agonist: inactive

What do the screens show for `Cc1ccccc1N=C1SC(CC(=O)Nc2ccc3ccccc3c2)C(=O)N1Cc1ccccn1` (configuration not stated)?
MC4R ag barr: inactive; MC4R antagonist: inactive; aDG glyco up: inactive; TbMetRS inhib: inactive; NTR1 ag: inactive

How did O=C1CCCCCCC(=O)[C@H](O)C[C@H](c2ccccc2)O1 do in these assays?
aDG glyco up: inactive; TbMetRS inhib: inactive

Results for CN(Cc1ccccc1)C(c1ccnc2ccccc12)c1nnnn1-c1ccc2c(c1)OCCO2 (configuration not stated) ?
aDG glyco up: inactive; TbMetRS inhib: inactive

Results for COc1cccc(-c2cnc3c(NC(C)=O)cc(-c4ccccc4OC)cn23)c1 ?
MC4R ag barr: 22; TAG inh: inactive; MC4R antagonist: inactive; aDG glyco up: inactive; TbMetRS inhib: inactive; MC4R barr conf: 15; MOR DOR agonist: inactive

Results for CN1CCN(c2ccc(NC(=O)c3sc4ccccc4c3Cl)cc2)CC1 ?
MC4R ag barr: inactive; TAG inh: inactive; MC4R antagonist: inactive; aDG glyco up: inactive; TbMetRS inhib: inactive; NTR1 ag: inactive

What do the screens show for `Cc1ccc2[nH]c(O)c(N=NC(=O)C3CC3c3ccccc3)c2c1Br` (configuration not stated)?
MC4R ag barr: 18; MC4R antagonist: inactive; aDG glyco up: inactive; TbMetRS inhib: inactive; NTR1 ag: inactive; MC4R barr conf: inactive; MOR DOR agonist: inactive
